{
  "source": "ChEMBL document CHEMBL4229489",
  "about": "“Synthesis and evaluation of camphor and cytisine-based cyanopyrrolidines as DPP-IV inhibitors for the treatment of type 2 diabetes mellitus” (Bioorg Med Chem, 2018)",
  "key": {"[1]": {"test_system": "Mus musculus", "assay": "Hypoglycemic activity in albino CD-1 mouse assessed as reduction in blood glucose level at 10 mg/kg, po pretreated for 0.5 hrs followed by glucose challenge and measured after 30 to 90 mins by OGTT", "format": "functional, organism-based", "method_in_brief": "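Male CD-1 albino mice, 25–35 g, randomized by weight into groups of 5, fasted 12 h. Compounds mixed with a few drops of Tween 80 or DMSO, dissolved in distilled water, given orally at 10 mg/kg 0.5 h before an oral glucose load (2.5 g/kg). Controls got vehicle only. Blood glucose read by glucometer at 0, 30, 60, 90 min. Mean ± SD, n = 5.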"}, "[2]": {"biological_target": "Dipeptidyl peptidase 4 (Homo sapiens, UniProt P27487)", "sequence (P27487 whole entry)": "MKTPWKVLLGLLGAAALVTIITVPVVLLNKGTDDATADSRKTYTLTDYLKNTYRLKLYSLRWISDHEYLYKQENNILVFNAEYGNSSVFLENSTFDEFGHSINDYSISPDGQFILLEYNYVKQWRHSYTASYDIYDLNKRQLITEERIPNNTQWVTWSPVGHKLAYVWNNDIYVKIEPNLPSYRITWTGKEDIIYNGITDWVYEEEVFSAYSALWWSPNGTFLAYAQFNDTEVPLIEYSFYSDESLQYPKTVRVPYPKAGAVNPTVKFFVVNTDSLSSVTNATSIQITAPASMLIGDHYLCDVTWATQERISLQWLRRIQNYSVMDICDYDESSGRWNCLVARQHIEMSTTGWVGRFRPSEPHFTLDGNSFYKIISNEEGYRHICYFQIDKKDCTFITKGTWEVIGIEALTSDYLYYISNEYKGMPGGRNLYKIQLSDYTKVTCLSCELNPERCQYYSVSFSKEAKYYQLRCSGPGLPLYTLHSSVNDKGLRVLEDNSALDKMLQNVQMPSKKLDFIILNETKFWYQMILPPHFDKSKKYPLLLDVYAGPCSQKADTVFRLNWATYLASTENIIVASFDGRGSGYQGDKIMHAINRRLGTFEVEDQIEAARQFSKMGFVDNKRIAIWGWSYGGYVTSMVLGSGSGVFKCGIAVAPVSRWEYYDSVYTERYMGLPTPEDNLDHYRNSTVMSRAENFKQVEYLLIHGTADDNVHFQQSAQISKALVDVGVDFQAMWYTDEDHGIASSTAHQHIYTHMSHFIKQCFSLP", "assay": "Inhibition of recombinant human DPP4 using H-Gly-Pro-AMC as substrate measured after 10 mins"}},
  "note": "Calls of active or inactive are those of the source. No cut-off for these calls is given here.",
  "data": [
    {"smiles": "CC1(C)[C@@H]2CC[C@@]1(C)[C@H](NCC(=O)N1CCC[C@H]1C#N)C2", "values": [
      {"measurement": "Activity", "setting": "[1]", "value": "Active"}
    ]},
    {"smiles": "CC1(C)[C@H]2CC[C@]1(C)[C@@H](NCC(=O)N1CCC[C@H]1C#N)C2", "values": [
      {"measurement": "Activity", "setting": "[1]", "value": "Active"}
    ]},
    {"smiles": "CC12CCC([C@H](NCC(=O)N3CCC[C@H]3C#N)C1=O)C2(C)C", "note": "(single isomer, unassigned)", "values": [
      {"measurement": "Activity", "setting": "[1]", "value": "Active"}
    ]},
    {"smiles": "N#C[C@@H]1CCCN1C(=O)CN1C[C@H]2C[C@H](C1)c1c(Br)cc(Br)c(=O)n1C2", "values": [
      {"measurement": "IC50", "setting": "[2]", "value": "Not Active"},
      {"measurement": "Activity", "setting": "[1]", "value": "inactive"}
    ]},
    {"smiles": "CC1(C)[C@H]2CC[C@]1(C)[C@@H](O)[C@H]2NCC(=O)N1CCC[C@H]1C#N", "note": "(stereo in doubt)", "values": [
      {"measurement": "Activity", "setting": "[1]", "value": "Active"}
    ]},
    {"smiles": "N#C[C@@H]1CCCN1C(=O)CN1C[C@H]2C[C@H](C1)c1c(Cl)cc(Cl)c(=O)n1C2", "values": [
      {"measurement": "IC50", "setting": "[2]", "value": "Not Active"},
      {"measurement": "Activity", "setting": "[1]", "value": "inactive"}
    ]},
    {"smiles": "N#C[C@@H]1CCCN1C(=O)CN1C[C@H]2C[C@H](C1)c1c(Cl)ccc(=O)n1C2", "values": [
      {"measurement": "IC50", "setting": "[2]", "value": "Not Active"},
      {"measurement": "Activity", "setting": "[1]", "value": "inactive"}
    ]},
    {"smiles": "N#C[C@@H]1CCCN1C(=O)CN1C[C@H]2C[C@H](C1)c1ccc([N+](=O)[O-])c(=O)n1C2", "values": [
      {"measurement": "IC50", "setting": "[2]", "value": "Not Active"},
      {"measurement": "Activity", "setting": "[1]", "value": "inactive"}
    ]},
    {"smiles": "N#C[C@@H]1CCCN1C(=O)CN1C[C@H]2C[C@H](C1)c1cccc(=O)n1C2", "values": [
      {"measurement": "IC50", "setting": "[2]", "value": "Not Active"},
      {"measurement": "Activity", "setting": "[1]", "value": "inactive"}
    ]},
    {"smiles": "N#C[C@@H]1CCCN1C(=O)CNC12CC3CC(CC(O)(C3)C1)C2", "values": [
      {"measurement": "Activity", "setting": "[1]", "value": "Active"}
    ]}
  ]
}
